Experimental data as given in ChEMBL document CHEMBL1123462, “Indolo[2,1-c][1,4]benzodiazepines: a new class of antiallergic agents” (J Med Chem, 1986).

How the values were obtained:
[1] = tested on: Rattus norvegicus; assay: Compound was tested for percent inhibition, at 0.12 mg/kg administered intraperitoneally against serotonin by Dunnett's test; type: functional; details: ip, read-out: Inhibition, route intraperitoneal
Outline: (§1)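 Male Sprague-Dawley rats were given 0.05 mL of high-titer IgE rat anti-ovalbumin antiserum intradermally. 24 h later: iv ovalbumin plus Evans Blue in saline, with simultaneous intradermal serotonin and histamine. Drug given ip 1 h before antigen. At 30 min, skin was reflected and wheal size and colour scored against a chart. %inhibition = (1 − mean treated/mean control score)×100. Dunnett's test, p ≤ 0.05.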

[2] = tested on: Cavia porcellus; assay: Compound was tested for the inhibition of guinea pig active lung anaphylaxis (ALA) at 1 mg/kg iv; type: functional
Outline: (§2)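 Guinea pigs were sensitized with egg albumin 1 mg sc plus Bordetella pertussis vaccine adjuvant. Two weeks later: pentobarbital 65 mg/kg ip, then trachea, jugular vein and carotid cannulated. Drug given iv before an iv egg albumin challenge (0.5 mg/kg). Airway resistance (bronchoconstriction) and arterial pressure monitored. %inhibition given as mean ± SE; ED50 iv with 95% confidence limits.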

[3] = tested on: Cavia porcellus; assay: Compound was tested for the inhibition of guinea pig active lung anaphylaxis (ALA) administered intravenously; type: functional; details: iv; outline: as §2
[4] = tested on: Rattus norvegicus; assay: Compound was tested for percent inhibition, at 0.37 mg/kg administered intraperitoneally against histamine by Dunnett's test; type: functional; details: ip, route intraperitoneal; outline: as §1
[5] = tested on: Rattus norvegicus; assay: Compound was tested for percent inhibition, at 0.12 mg/kg administered intraperitoneally against histamine; type: functional; details: ip, read-out: Inhibition, route intraperitoneal; outline: as §1
[6] = tested on: Rattus norvegicus; assay: Compound was tested for percent inhibition, at 0.12 mg/kg administered intraperitoneally against rat passive cutaneous anaphylaxis by Dunnett's test; type: functional; details: ip, read-out: Inhibition, route intraperitoneal; outline: as §1
[7] = tested on: Rattus norvegicus; assay: Compound was tested for percent inhibition, at 0.37 mg/kg administered intraperitoneally against serotonin by Dunnett's test; type: functional; details: ip, route intraperitoneal; outline: as §1
[8] = tested on: Rattus norvegicus; assay: Compound was tested […] for the inhibition of serotonin release in rat peritoneal cell; type: functional
[9] = tested on: Rattus norvegicus; assay: Compound was tested for the inhibition of rat passive cutaneous anaphylaxis (PCA) administered intraperitoneally; type: functional; details: ip; outline: as §1
[10] = tested on: Rattus norvegicus; assay: Compound was tested for the inhibition of rat passive cutaneous anaphylaxis (PCA) at 0.37 mg/kg dose ip (1h pretreatment); type: functional; details: route intraperitoneal; outline: as §1
[11] = tested on: Rattus norvegicus; assay: Compound was tested for percent inhibition, at 3.3 mg/kg administered intraperitoneally against serotonin by Dunnett's test; type: functional; details: ip, route intraperitoneal; outline: as §1
[12] = tested on: Rattus norvegicus; assay: Compound was tested for percent inhibition, at 3.3 mg/kg administered intraperitoneally against rat passive cutaneous anaphylaxis by Dunnett's test; type: functional; details: ip, route intraperitoneal; outline: as §1
[13] = tested on: Rattus norvegicus; assay: Compound was tested for percent inhibition, at 0.37 mg/kg administered intraperitoneally against histamine; type: functional; details: ip, route intraperitoneal; outline: as §1
[14] = tested on: Rattus norvegicus; assay: Compound was tested for percent inhibition, at 3.3 mg/kg administered intraperitoneally against histamine by Dunnett's test; type: functional; details: ip, route intraperitoneal; outline: as §1
[15] = tested on: Rattus norvegicus; assay: Compound was tested for the inhibition of rat passive cutaneous anaphylaxis (PCA) at 10 mg/kg dose ip (1h pretreatment); type: functional; details: route intraperitoneal
[16] = tested on: Cavia porcellus; assay: Compound was tested for the inhibition of guinea pig active lung anaphylaxis (ALA) at 100 mg/kg iv; type: functional; outline: as §2
[17] = tested on: Rattus norvegicus; assay: Compound was tested for percent inhibition, at 10 mg/kg administered intravenously against histamine by Dunnett's test; details: iv
[18] = tested on: Rattus norvegicus; assay: Compound was tested for percent inhibition, at 10 mg/kg administered intravenously against serotonin by Dunnett's test; details: iv
[19] = tested on: Rattus norvegicus; assay: Compound was tested for the inhibition of rat passive cutaneous anaphylaxis (PCA) at 10 mg/kg dose iv (5 min pretreatment); type: functional
Outline: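 Rat skin IgE/ovalbumin PCA with simultaneous intradermal histamine and serotonin wheals. Drug given iv 5 min before the iv ovalbumin/Evans Blue challenge. Read 30 min later by wheal size and colour score. %inhibition = (1 − mean treated/mean control score)×100. Dunnett's test, p ≤ 0.05.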

[20] = tested on: Rattus norvegicus; assay: Compound was tested for percent inhibition, at 1 mg/kg administered intravenously against rat passive cutaneous anaphylaxis by Dunnett''s test; details: iv, read-out: Inhibition
[21] = tested on: Rattus norvegicus; assay: Compound was tested for percent inhibition, at 1 mg/kg administered intravenously against histamine; details: iv, read-out: Inhibition
[22] = tested on: Cavia porcellus; assay: Inhibition of guinea pig ALA at a dose of 1 mg/kg after 8 hr postdosing orally; type: functional; details: route oral
Outline: (§3)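 Guinea pigs were sensitized with egg albumin 1 mg sc plus pertussis vaccine adjuvant. Two weeks later they were anesthetized (pentobarbital 65 mg/kg ip) and cannulated. Drug was given ip or orally at 1 mg/kg. Challenge with egg albumin 0.5 mg/kg iv at 1, 7, 8 or 24 h post-dose, with bronchoconstriction measured. %inhibition given as mean ± SD.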

[23] = tested on: Cavia porcellus; assay: Inhibition of guinea pig ALA at a dose of 1 mg/kg after 1 hr postdosing orally 1 h; type: functional; details: route oral; outline: as §3
[24] = tested on: Cavia porcellus; assay: Inhibition of guinea pig ALA at a dose of 1 mg/kg after 24 hr postdosing intraperitoneally; type: functional; details: ip, route intraperitoneal; outline: as §3
[25] = tested on: Cavia porcellus; assay: Compound was tested for the inhibition of guinea pig active lung anaphylaxis (ALA) at 0.01 mg/kg iv; type: functional; outline: as §2
[26] = tested on: Cavia porcellus; assay: Inhibition of guinea pig ALA at a dose of 1 mg/kg after 1 hr postdosing intraperitoneally 1 h; type: functional; details: ip, route intraperitoneal; outline: as §3
[27] = tested on: Cavia porcellus; assay: Inhibition of guinea pig ALA at a dose of 1 mg/kg after 7 hr postdosing intraperitoneally; type: functional; details: ip, route intraperitoneal; outline: as §3
[28] = tested on: Cavia porcellus; assay: Inhibition of guinea pig ALA at a dose of 1 mg/kg after 24 hr postdosing orally; type: functional; details: route oral; outline: as §3

Compound | inhibition in vivo at 1 mg/kg [2] [%] | ED50 [3] [mg/kg] | inhibition in vivo at 0.37 mg/kg [7] [%] | IC50 [8] [µM] | ED50 [9] [mg/kg] | inhibition in vivo at 0.37 mg/kg [10] [%] | inhibition in vivo at 3.3 mg/kg [11] [%] | inhibition in vivo at 3.3 mg/kg [12] [%] | inhibition in vivo at 0.37 mg/kg [13] [%] | inhibition in vivo at 3.3 mg/kg [14] [%] | further results
OCCCN1CCN(C2=Nc3ccccc3Cn3c2cc2ccccc23)CC1 | 64 | 0.69 | 53.2 | 15.2 | 0.08 | 92.9 | – | – | – | – | inhibition in vivo at 0.12 mg/kg [1]: 24.9%; inhibition in vivo at 0.37 mg/kg [4]: 53%; inhibition in vivo at 0.12 mg/kg [5]: 6.8%; inhibition in vivo at 0.12 mg/kg [6]: 58.8%
c1ccc2c(c1)Cn1c(cc3ccccc31)C(N1CCNCC1)=N2 | 82 | – | 44.5 | 7.38 | 0.43 | 52 | 65.8 | 92.7 | 14.2 | 55.7 | –
c1ccc2c(c1)Cn1c(cc3ccccc31)C(N1CCCCC1)=N2 | – | – | – | – | – | – | – | – | – | – | inhibition in vivo at 10 mg/kg [15]: 27.4%
CCOC(=O)N1CCN(C2=Nc3ccccc3Cn3c2cc2ccccc23)CC1 | – | – | – | – | 0.67 | 38.7 | – | – | – | – | –
O=C([O-])c1cc(=O)c2c(OCC(O)COc3cccc4oc(C(=O)[O-])cc(=O)c34)cccc2o1.[Na+].[Na+] [CROMOLYN SODIUM] | – | – | – | 256 | 2.55 | – | – | – | – | – | inhibition in vivo at 100 mg/kg [16]: 25%; inhibition in vivo at 10 mg/kg [17]: 8.5%; inhibition in vivo at 10 mg/kg [18]: 21.4%; inhibition in vivo at 10 mg/kg [19]: 97%; inhibition in vivo at 1 mg/kg [20]: 37%; inhibition in vivo at 1 mg/kg [21]: 0%
CN1CCN(C2=Nc3ccccc3Cn3c2cc2ccccc23)CC1 | – | 0.01 | 50.9 | 15.9 | 0.19 | 93.6 | 65.9 | 100 | 58.2 | 63.3 | inhibition in vivo at 1 mg/kg [22]: 87%; inhibition in vivo at 1 mg/kg [23]: 51%; inhibition in vivo at 1 mg/kg [24]: 26%; inhibition in vivo at 0.01 mg/kg [25]: 41%; inhibition in vivo at 1 mg/kg [26]: 74%; inhibition in vivo at 1 mg/kg [27]: 75%; inhibition in vivo at 1 mg/kg [28]: 61%
